Measured values as given in ChEMBL document CHEMBL1124458, “Electrophilic derivatives of purines as irreversible inhibitors of A1 adenosine receptors” (J Med Chem, 1989).

What was measured:
Adenosine receptor A1 [1] = target: T1, Adenosine receptor A1 (Bos taurus, UniProt P28190); assay: Affinity for Adenosine A1 receptor using [125I]APNEA in calf brain.
T1 sequence (P28190 whole entry): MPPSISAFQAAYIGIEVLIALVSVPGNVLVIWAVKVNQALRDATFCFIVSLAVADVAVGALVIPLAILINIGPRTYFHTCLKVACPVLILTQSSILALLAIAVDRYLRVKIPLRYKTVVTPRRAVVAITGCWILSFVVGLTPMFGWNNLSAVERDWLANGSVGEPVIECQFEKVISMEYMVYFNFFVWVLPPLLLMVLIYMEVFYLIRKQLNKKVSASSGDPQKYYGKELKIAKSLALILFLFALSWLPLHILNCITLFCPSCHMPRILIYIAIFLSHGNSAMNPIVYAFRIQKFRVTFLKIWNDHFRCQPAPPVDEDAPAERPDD
How it was run: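 Bovine cerebral cortex membranes were pretreated with adenosine deaminase (0.5 unit/mL, 20 min, 37 °C). Membranes (40 µg) were incubated with 125I-APNEA and competitor for 1 h at 37 °C. Separation was by dilution in cold Tris-HCl/MgCl2/EDTA buffer, pH 8.26, with 0.02% Chaps, then glass-filter filtration and gamma counting. Nonspecific binding was defined with 10⁻⁵ M (R)-PIA.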

[2] = target: T2, Adenosine receptor A1 (Rattus norvegicus) (UniProt P25099); assay: Percentage inhibition of [125I]APNEA binding to adenosine A1 receptor from rat brain after 45 min incubation at 500 nM
T2 sequence (whole entry): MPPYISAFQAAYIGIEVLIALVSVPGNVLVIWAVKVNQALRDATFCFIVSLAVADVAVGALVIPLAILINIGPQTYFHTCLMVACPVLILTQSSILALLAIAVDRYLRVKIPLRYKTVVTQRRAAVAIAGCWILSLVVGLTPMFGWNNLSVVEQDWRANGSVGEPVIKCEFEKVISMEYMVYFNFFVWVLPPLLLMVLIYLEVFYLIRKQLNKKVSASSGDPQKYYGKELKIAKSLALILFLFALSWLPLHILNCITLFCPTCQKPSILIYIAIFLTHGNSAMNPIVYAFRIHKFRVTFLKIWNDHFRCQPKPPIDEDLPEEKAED
How it was run: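 Adenosine deaminase-treated rat cerebral cortex membranes were exposed to the ligand for 45 min at 37 °C. They were washed three times, held in buffer with 10⁻⁴ M IBMX for 18 h at 25 °C, washed and re-treated with deaminase. Residual sites were measured by 125I-APNEA saturation (0.1–2.5 nM) against untreated membranes carried through the same procedure.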

Adenosine receptor A1 [3] = target: T3, Adenosine receptor A1 (Rattus norvegicus, UniProt P25099); assay: Affinity for A1 adenosine receptor using [3H]-N6 -(phenylisopropyl)-adenosine (R)-[3H]-PIA in rat brain; type: tissue-based
T3 sequence (P25099 whole entry): T2 sequence (whole entry)
How it was run: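 Rat cerebral cortex membranes pretreated with adenosine deaminase (0.5 unit/mL, 20 min, 37 °C). Competition against 1 nM (R)-[3H]PIA over a range of ligand concentrations, in triplicate, in at least three experiments. […] For irreversible ligands the value is an apparent Ki.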

Adenosine A2 receptor [4] = target: T4, Adenosine A2 receptor (Rattus norvegicus, UniProt P29276+P30543); assay: Inhibitory affinity for adenosine A2 receptor using [3H]N-ethyladenosine-5'-uronamide; type: protein assay
Adenosine receptor A1 [5] = target: T3, Adenosine receptor A1; assay: Affinity for adenosine A1 receptor using [3H]-N6 -(phenylisopropyl)-adenosine (R)-[3H]-PIA in rat brain.; type: tissue-based
How it was run: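 Rat cerebral cortex membranes were incubated with 1 nM (R)-[3H]PIA and a range of competitor concentrations. Each point was run in triplicate, in at least three separate experiments.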

[6] = target: T5, Adenosine receptors; A1 & A2 (Rattus norvegicus) (UniProt P29276+P25099+P30543); assay: Selectivity ratio between Ki for adenosine A2 and A1 receptors; type: protein assay
[7] = target: T5, Adenosine receptors; A1 & A2 (Rattus norvegicus); assay: Relative affinities for Adenosine A2 and Adenosine A1 receptors; type: protein assay
[8] = target: T2, Adenosine receptor A1 (Rattus norvegicus); assay: Percentage inhibition of [125I]APNEA binding to adenosine A1 receptor from rat brain after 45 min incubation at 1 nM
How it was run: (§1)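 Rat cerebral cortex membranes pretreated with adenosine deaminase (0.5 unit/mL, 20 min, 37 °C). Incubated with ligand at the stated concentration for 45 min at 37 °C, then washed three times in Tris/MgCl2/EDTA buffer pH 8.26 with 0.02% Chaps. Then 10⁻⁴ M IBMX for 18 h at 25 °C, washed twice and deaminase-treated again. Untreated membranes went through every step as controls.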

[9] = target: T2, Adenosine receptor A1 (Rattus norvegicus); assay: Percentage inhibition of [125I]APNEA binding to adenosine A1 receptor from rat brain after 45 min incubation at 10 nM; how it was run: as §1
Adenosine A2 receptor [10] = target: T4, Adenosine A2 receptor; assay: Inhibition of [3H]N-ethyladenosine-5'-uronamide binding to Adenosine A2 receptor of rat striatal membrane
[11] = target: T2, Adenosine receptor A1 (Rattus norvegicus); assay: Percentage inhibition of [125I]APNEA binding to Adenosine A1 receptor from rat brain after 45 min incubation at 10 nM; how it was run: as §1

CCCn1c(=O)c2nc(-c3ccc(OCC(=O)NCC=O)cc3)[nH]c2n(CCC)c1=O was tested, and the Ki (Adenosine receptor A1 [1]) was 3.17 nM, the inhibition [2] was 0% and the Ki (Adenosine receptor A1 [3]) was 266 nM.

With O=C(Cc1ccc(NC(=O)Cc2ccc(Nc3ncnc4c3ncn4C3O[C@H](CO)[C@@H](O)[C@H]3O)cc2)cc1)NCC/N=C(\S)Nc1ccc(S(=O)(=O)[O-])cc1.[Na+] (stereo partly specified) the Ki (Adenosine A2 receptor [4]) was 70 nM, the Ki (Adenosine receptor A1 [5]) was 51.1 nM and the Ratio [6] was 1.37.

With O=C(Cc1ccc(NC(=O)Cc2ccc(Nc3ncnc4c3ncn4C3O[C@H](CO)[C@@H](O)[C@H]3O)cc2)cc1)NCC/N=C(\S)Nc1cccc(N=C=S)c1 (stereo partly specified) the Ratio [7] was 203, the inhibition [8] was 62% and the inhibition [9] was > 90%. The Ki (Adenosine A2 receptor [10]) was 176 nM and the inhibition [11] was > 90%.
